Experimental data from ChEMBL document CHEMBL4196093, “Small-Molecule Activator of UNC-51-Like Kinase 1 (ULK1) That Induces Cytoprotective Autophagy for Parkinson's Disease Treatment” (J Med Chem, 2018).

Key:
[1] = target: T1, Serine/threonine-protein kinase ULK1 (Homo sapiens, UniProt O75385); assay: (§1) Induction of human recombinant N-terminal GST tagged-ULK1 (1 to 649 residues) kinase activity expressed in baculovirus infected insect Sf9 cells using MBP as substrate after 60 mins by ADP-glo assay
T1 sequence (O75385 whole entry): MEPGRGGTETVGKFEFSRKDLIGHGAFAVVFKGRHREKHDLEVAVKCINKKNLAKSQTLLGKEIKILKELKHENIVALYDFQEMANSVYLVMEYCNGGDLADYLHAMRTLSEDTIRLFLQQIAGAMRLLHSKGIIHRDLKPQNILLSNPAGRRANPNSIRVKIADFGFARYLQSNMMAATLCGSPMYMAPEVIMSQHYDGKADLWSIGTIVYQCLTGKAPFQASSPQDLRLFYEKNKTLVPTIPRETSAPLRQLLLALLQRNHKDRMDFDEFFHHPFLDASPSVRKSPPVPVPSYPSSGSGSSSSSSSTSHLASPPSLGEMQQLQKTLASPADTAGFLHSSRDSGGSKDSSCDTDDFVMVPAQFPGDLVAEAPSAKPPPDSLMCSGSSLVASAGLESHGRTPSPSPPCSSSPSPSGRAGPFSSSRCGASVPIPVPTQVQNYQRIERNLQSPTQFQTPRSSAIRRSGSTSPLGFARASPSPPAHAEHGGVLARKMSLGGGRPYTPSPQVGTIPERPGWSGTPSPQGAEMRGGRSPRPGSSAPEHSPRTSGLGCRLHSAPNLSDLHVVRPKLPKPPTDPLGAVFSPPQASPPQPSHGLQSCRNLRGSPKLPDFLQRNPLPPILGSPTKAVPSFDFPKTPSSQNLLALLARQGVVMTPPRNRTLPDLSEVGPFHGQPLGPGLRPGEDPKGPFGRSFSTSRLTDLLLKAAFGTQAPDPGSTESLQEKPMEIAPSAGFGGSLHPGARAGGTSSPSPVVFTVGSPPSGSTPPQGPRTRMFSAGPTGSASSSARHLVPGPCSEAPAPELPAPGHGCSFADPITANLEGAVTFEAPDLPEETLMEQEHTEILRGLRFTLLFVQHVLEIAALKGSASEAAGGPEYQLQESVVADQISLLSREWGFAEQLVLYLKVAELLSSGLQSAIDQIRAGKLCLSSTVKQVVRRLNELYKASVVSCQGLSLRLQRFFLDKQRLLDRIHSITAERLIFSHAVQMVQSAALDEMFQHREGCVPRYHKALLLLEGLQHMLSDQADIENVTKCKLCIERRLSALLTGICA
Outline: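 ULK1 (10 ng) incubated with MBP (0.1 µg/µl)/10 µM ATP and a compound concentration series in Tris pH 7.5/MgCl2/DTT/BSA buffer for 60 min at room temperature. ADP-Glo luminescence read. EC50 derived from the curve; Emax normalized to maximal response of the reference activator.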

[2] = target: T2, Serine/threonine-protein kinase ULK1 (Homo sapiens) (UniProt O75385); assay: as §1, with “cells at 100 nM” for “cells”, “assay relative to (R)-2-(3-(3,5-Bis(trifluoromethyl)phenyl)thioureido)-N-(2,4-difluorophenyl)-2-phenylacetamide” for “assay”
T2 sequence (whole entry): T1 sequence (O75385 whole entry)
Outline: (§2)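 Recombinant human ULK1 (10 ng) with MBP (0.1 µg/µl)/10 µM ATP and compound at 100 nM in 40 mM Tris pH 7.5, 20 mM MgCl2, 50 µM DTT, 0.1 mg/ml BSA. Incubated 60 min at room temperature; ADP-Glo luminescence read. Three independent experiments, mean ± SEM.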

[3] = target: T2, Serine/threonine-protein kinase ULK1 (Homo sapiens); assay: Induction of human recombinant N-terminal GST tagged-ULK1 (1 to 649 residues) kinase activity expressed in baculovirus infected insect Sf9 cells at 100 nM using MBP as substrate after 60 mins by ADP-glo assay relative to control; outline: as §2
[4] = target: T2, Serine/threonine-protein kinase ULK1 (Homo sapiens); assay: Induction of ULK1-mediated autophagy in human SH-SY5Y cells at 1 uM after 6 hrs by MDC-staining based flow cytometric analysis relative to control; format: cell-based
Outline: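 Autophagy scored as percentage of MDC-positive SH-SY5Y cells by flow cytometry after 1 µM compound; mean ± SEM.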

Compound | EC50 [1] [nM] | fold change (FC) [2] | Activity [3] [%] | Activity [4] [%]
Clc1ccc(CO[C@@H](Cn2ccnc2)c2ccc(Cl)cc2Cl)cc1 | 263 | 0.324 | – | –
CN1CCN(CC(OC(=O)c2ccc3c(c2)OCO3)c2ccccc2)CC1 (stereo not given) | 54.8 | 0.692 | 197 | 14.7
CN1CCN(CC(OC(=O)c2ccc3ncccc3c2)c2ccccc2)CC1 (stereo not given) | – | – | 181 | 12.5
Cc1ccccc1NC(=O)[C@H](NCCc1cccc2ccccc12)c1ccccc1 | – | – | 137 | 11
COc1ccc(N2CCN(CC(OC(=O)c3ccc(C(F)(F)F)cc3)c3ccccc3)CC2)cc1 (stereo not given) | – | – | 171 | 14.2
Cc1ccccc1NC(=O)[C@H](NC(=O)Nc1ccc(C(F)(F)F)cc1)c1ccccc1 | – | – | 183 | 38.4
Cc1ccccc1NC(=O)[C@H](NCCc1ccc(Cl)c(Cl)c1)c1ccccc1 | – | – | 153 | 20.3
Cc1ccccc1NC(=O)[C@H](NCCc1cc(Cl)ccc1O)c1ccccc1 | – | – | 146 | 15.3
O=C(Nc1cccc(Cl)c1)N[C@@H](C(=O)Nc1cccc(Br)c1)c1ccccc1 | – | – | 152 | 24.1
Cc1cccc(C)c1NC(=O)N[C@@H](C(=O)N[C@H](C)c1ccccc1)c1ccccc1 | – | – | 144 | 16.2
COc1ccc(NC(=O)N[C@@H](C(=O)Nc2ccccc2C)c2ccccc2)cc1 | – | – | 158 | 30.4
Cc1ccccc1NC(=O)[C@H](NCCc1ccc(N(C)C)cc1)c1ccccc1 | – | – | 143 | 13.5
COc1ccc(CCNC(=O)N[C@@H](C(=O)Nc2ccccc2Cl)c2ccccc2)cc1OC | – | – | 152 | 27.9
COc1cccc(CCN[C@@H](C(=O)Nc2ccccc2C)c2ccccc2)c1 | – | – | 140 | 16.2
COc1ccc(N2CCN(CC(OC(=O)c3cccc(C)c3)c3ccccc3)CC2)cc1 (stereo not given) | – | – | 141 | 8.56
CN1CCN(CC(OC(=O)c2ccc(-c3ccccc3)cc2)c2ccccc2)CC1 (stereo not given) | – | – | 142 | 7.41
COc1ccc(NC(=O)[C@H](NC(=O)NCCc2ccc(OC)c(OC)c2)c2ccccc2)cc1 | – | – | 141 | 21.1
O=C(Nc1ccc(C(F)(F)F)cc1)N[C@@H](C(=O)Nc1cc(F)ccc1F)c1ccccc1 | – | – | 227 | 43.6
Cc1ccccc1NC(=O)[C@H](NC(=O)Nc1c(C)cccc1C)c1ccccc1 | – | – | 149 | 24.2
Cc1ccccc1NC(=O)[C@H](NC(=S)Nc1ccccc1)c1ccccc1 | – | – | 179 | 36.2
Cc1ccccc1NC(=O)[C@H](NC(=O)Nc1ccccc1Cl)c1ccccc1 | – | – | 30.4 | 36.8
C[C@@H](NC(=O)[C@H](NC(=S)Nc1cc(C(F)(F)F)cc(C(F)(F)F)c1)c1ccccc1)c1ccccc1 | – | – | 178 | 32.9
O=C(Nc1ccc(F)cc1F)[C@H](NCCc1ccc(F)cc1)c1ccccc1 | 40.8 | 0.742 | 202 | 30.1
Cc1ccccc1NC(=O)[C@H](NCCc1ccc2[nH]ccc2c1)c1ccccc1 | – | – | 144 | 16.8
Cc1cccc(C)c1NC(=O)N[C@@H](C(=O)Nc1cc(F)ccc1F)c1ccccc1 | – | – | 147 | 24.9
COc1ccc(CCNC(=O)N[C@@H](C(=O)Nc2ccc(C(F)(F)F)cc2)c2ccccc2)cc1OC | – | – | 163 | 33.5
Cc1ccccc1NC(=O)[C@H](NC(=S)Nc1cc(C(F)(F)F)cc(C(F)(F)F)c1)c1ccccc1 | – | – | 205 | 43.1
O=C(Nc1cccc2ccccc12)N[C@@H](C(=O)Nc1cccc(Br)c1)c1ccccc1 | – | – | 150 | 24.6
